Assay outcomes deposited in PubChem by several laboratories.
In the library only some 5.3% were active in any assay of this set; here they are far more common.
T cruzi repl: blocks replication of Trypanosoma cruzi; T. cruzi beta-gal in NIH3T3, luminescence, 90 h; inhibition, % (no concentration beside the values); hit rate 1.4% among 300,000;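 active = mean inhibition across valid replicates above about 55%, limit read from the data; inconclusive = mean below that limit but half or more replicates reach it; inactive = mean below it, under half of replicates reach it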;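 also: signal also drops with host cell toxicity which is not excluded here; 0% = plate median of DMSO wells and 100% = zero luminescence signal; higher percent means less beta-gal luminescence so fewer parasites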
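System: Mouse NIH/3T3 fibroblasts infected with β-gal-expressing T. cruzi Tulahuen C4 | Quantity: NIH/3T3 cells, 5,000 per well | Reagent: 5000 reporter trypomastigotes per well | Dosing: Compound pinned at 50 nL/well, DMSO | Schedule: 3 h host attachment, then at least 90 h co-culture | Detection: GalScreen luminescence, 60 min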
Calb FLC: affects C. albicans growth with fluconazole; C. albicans CaCi-2 + fluconazole, Alamar Blue growth, 48 h; hit rate 0.57% among 300,000; growth inhibition, % (test concentration not listed);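 active = growth inhibition above about 58% in most replicates, limit read from the data, passing the limit was not always enough; inconclusive = exactly half the replicates above a set limit; inactive = most replicates below a set limit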;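 also: all wells also contain fluconazole at 8 µg/ml as a sub-toxic cotreatment; 0% = median of DMSO wells and 100% = median of geldanamycin control wells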
Mdm2 MdmX PPI: disrupts the human Mdm2-MdmX interaction. O15151+Q00987. SaOS-2 split-luciferase Mdm2/MdmX complementation, luminescence. inhibition, % at 8 µM. hit rate 3% among 330,000;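 active = inhibition of at least 50% at 8 µM in the primary screen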
Target sequence (O15151 whole entry, looked up): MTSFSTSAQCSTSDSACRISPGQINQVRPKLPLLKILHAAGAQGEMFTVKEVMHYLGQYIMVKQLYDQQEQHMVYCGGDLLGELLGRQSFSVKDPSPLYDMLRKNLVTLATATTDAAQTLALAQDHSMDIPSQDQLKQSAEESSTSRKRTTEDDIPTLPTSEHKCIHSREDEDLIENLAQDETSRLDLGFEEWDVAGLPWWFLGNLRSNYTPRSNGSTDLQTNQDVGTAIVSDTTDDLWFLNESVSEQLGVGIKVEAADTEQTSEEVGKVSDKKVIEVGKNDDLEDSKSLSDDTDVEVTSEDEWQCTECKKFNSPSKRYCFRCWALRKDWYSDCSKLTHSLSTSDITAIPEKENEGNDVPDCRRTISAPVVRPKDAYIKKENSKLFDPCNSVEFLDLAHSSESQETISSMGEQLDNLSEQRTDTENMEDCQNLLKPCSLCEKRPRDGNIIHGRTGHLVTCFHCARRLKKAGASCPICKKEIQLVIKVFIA
Target sequence (Q00987 whole entry, looked up): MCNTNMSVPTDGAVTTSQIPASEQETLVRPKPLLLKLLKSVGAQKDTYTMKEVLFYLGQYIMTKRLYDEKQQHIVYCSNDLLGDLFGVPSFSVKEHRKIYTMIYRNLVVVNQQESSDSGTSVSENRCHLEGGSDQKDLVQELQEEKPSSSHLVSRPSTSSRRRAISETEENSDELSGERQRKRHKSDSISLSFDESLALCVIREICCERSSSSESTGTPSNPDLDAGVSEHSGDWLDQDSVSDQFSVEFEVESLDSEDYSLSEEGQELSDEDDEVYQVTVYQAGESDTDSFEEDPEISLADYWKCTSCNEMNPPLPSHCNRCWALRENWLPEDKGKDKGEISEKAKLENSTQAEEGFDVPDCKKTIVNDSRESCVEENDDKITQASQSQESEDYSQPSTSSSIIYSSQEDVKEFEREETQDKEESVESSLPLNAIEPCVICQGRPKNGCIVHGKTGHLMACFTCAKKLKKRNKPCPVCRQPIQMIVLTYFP
CSC inhib: blocks cancer stem cells; hit rate 1.1% among 300,000; cancer stem cell-like cells viability, luminescence; AID 2717; inhibition, % at 7.5 µM; in the data active = inhibition above about 75%; inconclusive = no clear call, values can overlap the other calls; tested in HMLE shEcad cells
Beta cell apopt: beta cell apoptosis inhibition; INS-1E cytokine-induced death, ATP luminescence, 48 h; percent of positive-control rescue, neutral wells zero; protection from apoptosis, % (no concentration beside the values); hit rate 0.8% among 300,000; AID 435005;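 active = Every replicate reaches about 75%, or at least half do and their mean reaches it too, limit read from the data; inconclusive = At least half of replicates reach the limit but their mean does not; inactive = Under half of replicates reach the limit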;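 also: 0% = cytokine-treated negative control wells and 100% = positive control rescue; higher means more ATP so stronger rescue from cytokine killing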
NLRP3 yeast inh: blocks the NALP3 inflammasome reconstituted in yeast | Yeast reconstituted NLRP3/ASC/caspase-1, beta-gal luminescence, 24 h | inhibition, % at 10 µM | hit rate 0.39% among 330,000 | AID 2825;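 active = inhibition of 50% or more; inactive = inhibition below 50%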;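 also: plate controls were induced DMSO wells for no effect and uninduced yeast grown without galactose for full effect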
Mdm2-MdmX conf: human Mdm2/MdmX binding inhibition, confirmed; shares compounds with Mdm2 MdmX PPI; luminescent assay; inhibition, % at 8 µM; hit rate 55% among 10,000; AID 489028; in the data active = inhibition above about 40%
FLuc counter: inhibits full-length luciferase, flagging false Mdm2/MdmX hits | AID 504607 | inhibition, % at 8 µM | shares compounds with Mdm2 MdmX PPI | hit rate 77% among 6,200 | SaOS-2 full-length luciferase counterscreen, luminescence;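 active = mean inhibition at 8 µM reaching about 37%, which flags the compound as non-specific, limit read from the data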;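 also: p53-null SaOS-2 cells with luciferase driven by a doxycycline-inducible promoter; compound on cells about two nights before reading with doxycycline added after day one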
An asterisk follows results filed as active; ? = inconclusive; . = no result given.

SMILES	T cruzi repl	Calb FLC	Mdm2 MdmX PPI	CSC inhib	Beta cell apopt	NLRP3 yeast inh	Mdm2-MdmX conf	FLuc counter
CC(C)n1cnc2c(Nc3cccc(Cl)c3)nc(NCCCO)nc21	19	9	73*	-7	5	2	74*	72*
Cc1cc(C(=O)CN2C(=O)c3ccccc3S2(=O)=O)c(C)n1CC1CCCO1 (stereo not given)	7	7	54*	-7	-1	-1	37	9
CCOC(=O)N1CCC(NC(=O)c2ccc3c(c2)N=C(CC)c2cc(C)ccc2S3)CC1	26	6	61*	54	17	9	69*	52*
O=C(Cc1n[nH]c(=O)c2ccccc12)OCC(=O)N(Cc1ccccc1)Cc1ccccc1	17	4	4	5	-1	-57	.	.
COc1cc(/C=C/C(=O)c2ccc(O)cc2)ccc1OCC#N	-6	2	87*	58	-3	-5	78*	36
O=C(O)CN1C(=O)/C(=C/c2ccccc2Cl)Oc2ccccc21	-16	-12	-9	-24	-4	26	.	.
O=C(Nc1nnc(-c2ccccc2SCc2ccccc2)s1)Nc1ccccc1F	-3	11	76*	-2	17	-1	17	.
O=C(NCC1CC1)c1cccc2c1C(=O)c1ccc(-c3ccc(OC(F)(F)F)cc3)cc1S2(=O)=O	.	.	66*	.	5	7	8	.
CN(C)c1ccc(P(=O)(Nc2ccc([N+](=O)[O-])cc2)N2CCOCC2)c(NC(=O)c2cccs2)c1 (stereo not given)	34	-5	1	12	5	7	.	.
COc1cc(Br)cc(/C=C/c2ccc3cccc(O)c3n2)c1O	34	-2	81*	92*	34	11	68*	51*
Cc1ccc2oc(=O)c3cnn(CC(=O)Nc4cc(-c5cccc(F)c5)no4)c3c2c1	-7	-5	74*	22	-5	1	10	.
Oc1ccc(-c2nc(-c3ccc(F)cc3)c(-c3ccncc3)[nH]2)cc1	.	.	79*	.	.	3	39	75*
Cc1cccc(N2CCN(C(=O)C3CCN(S(=O)(=O)c4c(C)noc4C)CC3)CC2C)c1 (stereo not given)	14	-18	3	-6	2	3	.	.
Nc1ncnc2c1ncn2[C@H]1C[C@H](O)[C@@H](CO)O1	.	.	-13	-3	-3	8	.	.
Cc1ccc(-c2nnc(CN3CCCCC3C)o2)cc1 (stereo not given)	-4	-7	15	4	1	19	.	.
O=c1cc(CO)oc(CN2CCN(c3ccccc3)CC2)c1O	-12	-26	25	-8	-4	-5	.	.
O=[N+]([O-])c1cc(/C=N/NC(=S)Nc2ccccc2Cl)ccc1Cl	.	-1	59*	84*	13	15	21	.
Cc1ccc2c(c1)c1c3n2CCN(C(=O)CCl)C3CCC1 (stereo not given)	-4	-14	51*	-1	-2	-6	18	92*
CCC(C)NC(=O)c1cn(C)c(=O)c2cc(OC)c(OC)cc12 (stereo not given)	6	0	-18	-8	6	1	.	.
Cc1nc2cc(N3CCN(C)CC3)c(NC(=O)Cc3ccccc3)cc2c(=O)n1Cc1ccccc1	34	-3	-9	0	-3	15	.	.
CCOC(=O)Cc1csc(NC(=O)c2cc(=O)c3ccccc3o2)n1	-14	6	-5	3	3	4	.	.
CN1CCCN(C(=O)c2cc(-c3ccc(Cl)c(Cl)c3Cl)nc3ccccc23)CC1	20	?	53*	20	-3	22	28	76*
CC(=O)Nc1ccc(NC(=O)c2ccc(NC(=O)c3ccccc3)cc2)cc1	-7	1	62*	-9	-1	5	17	.
CCC1CCc2sc(C(=O)NCC(c3ccc(OC)cc3)N3CCCC3)cc2C1 (stereo not given)	66*	-24	50*	-1	10	17	31	.
CCc1cccc2sc(N3CCN(C(=O)c4ccc([N+](=O)[O-])o4)CC3)nc12	64*	14	94*	5	25	47	75*	46*
SMILES	T cruzi repl	Calb FLC	Mdm2 MdmX PPI	CSC inhib	Beta cell apopt	NLRP3 yeast inh	Mdm2-MdmX conf	FLuc counter
CNC(C)C#Cc1c(-c2cc(OC)c(OC)c(OC)c2)noc1C (stereo not given)	19	11	28	0	-11	-7	.	.
COc1cc(C(=O)OCCN2CCOCC2)cc(OC)c1OC	-1	5	8	9	-8	0	.	.
COc1ccc(CC(=O)N/N=C/C=C/c2cccc([N+](=O)[O-])c2)cc1OC	8	-6	2	-11	-6	19	.	.
Cc1cccc(NC(=O)c2nc[nH]c2C(=O)Nc2ccccc2[N+](=O)[O-])c1	-17	1	51*	13	9	15	30	.
Cc1cccc(C(=O)OCC(=O)NCC2COc3ccccc3O2)c1 (stereo not given)	.	.	16	.	-1	9	.	.
CC(Nc1cccc2ccccc12)C(=O)N/N=C/c1ccccn1 (stereo not given)	-4	34	26	40	1	19	.	.
CN(C)c1ccc(C2C3C(=O)N(c4ccc(C(=O)O)cc4)C(=O)C3ON2c2ccccc2)cc1 (stereo not given)	7	-5	-10	.	3	2	.	.
CCc1c(C(=O)c2ccc(Cl)cc2)oc2c(C)c3oc(=O)cc(C)c3cc12	-18	-3	59*	-10	-14	-25	15	.
CCOC(=O)c1c(C)[nH]c(C)c1C(=O)COC(=O)/C=C/c1ccc(OC)cc1	.	.	69*	.	.	27	77*	53*
O=C(Nc1cc(Sc2ccccn2)cc([N+](=O)[O-])c1)c1ccc(Cl)cc1	52	0	52*	46	75*	-2	12	.
Cc1cc2ccccn2c1C(=O)c1ccc([N+](=O)[O-])o1	74*	?	64*	?	-62	13	26	.
COC(=O)c1cc(S(=O)(=O)C(C)C)c(S(C)=O)s1 (stereo not given)	-27	-4	51*	8	-34	-6	36	39*
COc1cccc(N/C(C)=C/C(=O)c2ccc(Br)cc2)c1	8	2	-154	-10	4	20	.	.
O=C(NCC1CCCO1)c1cccc2ccccc12 (stereo not given)	-12	-2	-18	-6	-2	22	.	.
O=C1C=CC(O)(c2cc(=O)c3c(O)cc(O)cc3o2)C=C1	-39	8	99*	16	111*	18	66*	48*
COc1ccc(-c2ccc3c(=O)cc(-c4ccsc4)oc3c2)cn1	.	.	79*	11	-1	23	1	.
